The record followed here is PubChem BioAssay.

The nature of test [1]: inhibitors of TNFa-induced NFkB p65 translocation, primary screen, imaging, HUVEC, MLSMR starter and 10KST1 sets (AID 438;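 active means inhibition above 20% together with a positive visual image hit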;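 further: compound added about 3h40 before a 20 min TNFalpha stimulation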;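 on inhibition: signal is the nuclear over cytoplasmic p65 intensity ratio per well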). To be noted: HUVEC TNFa-induced p65 nuclear translocation; cell count: measured here: nuclei count (cytotoxicity indicator), at 2.08 µM; inhibition: at 2 µM, stronger effect = higher value, 0% TNFa-plus-vehicle, 100% no-TNFa wells.
Test [2] in a line: inhibitors of mutant huntingtin aggregation, primary screen, imaging, exon1htt(103Q)mCFP cells, high-content imaging (AID 483;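 active means visual image review flags a hit and inhibition of aggregation exceeds 20%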;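 further: compound exposure lasted 3 days before fixation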;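 on nuclei count: percent of the per-plate median nuclei count of sample wells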). The note with it: exon1htt(103Q)mCFP cell line, aggregate imaging, at 2 µM; inhibition of aggregation: stronger effect = higher value; nuclei count: measured here: cell count, toxicity.
Test [3] is described as follows: inhibitors of E-selectin induction by TNFa, primary screen, imaging, HUVEC, immunofluorescence, MLSMR starter and 10KST1 sets (AID 487;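 active means visually confirmed hit in the image check and inhibition above 20%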;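 on inhibition: signal is fraction of cell area covered by stained E-selectin grains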;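 on nuclei count: 100% = median nuclei count of all wells on the same plate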). To be noted: HUVEC TNFalpha-induced E-selectin immunofluorescence imaging, at 2 µM; inhibition: stronger effect = higher value; nuclei count: measured here: cell number, toxicity.
The target of test [4] is Voltage-gated potassium channel subunit beta-2 (Rattus norvegicus) (UniProt P62483). The test is described as follows: KvBeta enzyme negative modulators, primary screen, biochemical, NADPH fluorescence (AID 622).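 Further: slope of raw intensity against log time taken from 70 to 1610 s.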 The note with it: recombinant KvBeta, 4-cyanobenzaldehyde reduction, at 10 µM, stronger effect = higher value.
Sequence of Voltage-gated potassium channel subunit beta-2 (Rattus norvegicus) (P62483 whole entry, looked up): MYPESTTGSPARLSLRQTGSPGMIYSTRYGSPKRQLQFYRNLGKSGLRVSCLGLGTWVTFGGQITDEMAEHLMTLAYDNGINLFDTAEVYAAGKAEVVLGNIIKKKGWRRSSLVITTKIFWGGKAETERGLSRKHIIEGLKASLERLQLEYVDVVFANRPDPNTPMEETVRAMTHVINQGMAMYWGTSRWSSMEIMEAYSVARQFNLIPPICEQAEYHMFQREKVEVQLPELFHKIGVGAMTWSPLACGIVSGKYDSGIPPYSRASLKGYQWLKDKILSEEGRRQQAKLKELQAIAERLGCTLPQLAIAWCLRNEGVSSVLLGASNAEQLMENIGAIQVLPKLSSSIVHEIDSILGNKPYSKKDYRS
The target is the same in test [5]. The test is described as follows: KvBeta positive modulators, primary screen, biochemical, NADPH fluorescence (AID 623;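 active means NADPH fluorescence slope more negative than the mean of all samples by about 3 SD, 99.7% confidence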;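 further: fluorescence intensity change per second fitted from 20 to 320 s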). To be noted: Recombinant KvBeta, NADPH fluorescence decrease slope, 10 min; at 10 µM; stronger effect = lower value.
Test [6] concerns the target Alpha-2C adrenergic receptor (Homo sapiens) (UniProt P18825). As to the kind of experiment: modulators of alpha2C/GIRK thallium flux, primary screen, cell-based, HEK293 alpha2C/GIRK1/2 (AID 624;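 active means fluorescence slope after compound addition differing from the mean of all screened samples at 99.7% confidence, in either direction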;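 further: slope of fluorescence ratio to pre-addition baseline per second over 15 to 24 s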). The note with it: thallium flux BTC fluorescence, at 10 µM, actives lie on both sides.
A short description of test [7]: inhibitors of larval lipid processing in zebrafish, primary screen, whole organism, PED6 fluorescence, gall bladder and intestine (AID 686;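 active means a full or partial loss of lipid-probe fluorescence in the fish gall bladder, intestine or both, judged by eye; inactive means no fluorescence loss, or compound toxic to the fish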;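 further: larvae 5 to 7 days old with five fish per well; signal comes from phospholipase A2 cleavage of quenched PED6 carried via bile; overnight exposure to compound and PED6 before scoring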). The note with it: Zebrafish larvae PED6 lipid processing, fluorescence scoring; screened at 20 µM (by protocol). The procedure, abridged:
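Doses: 20 µM single dose. Test system: live zebrafish larvae aged 5-7 days, whole organism. Quantity: five larvae per well. Measured by: By-eye fluorescence microscopy. Reagent: ingested quenched lipid PED6 at 100 nM. Read-out: visual per-well fluorescence inhibition score. Times: overnight exposure of larvae to compound plus PED6.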

The nature of test [8]: inhibitors of Sendai virus-induced IRF3 signaling, primary screen, TLR/RLR signaling modifier project, cell-based, Sendai virus stimulus, luciferase, 10K MLSCN set (AID 602276;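 active means inhibition at or above 50% at 10 µM; inactive means inhibition below 50%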;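 further: firefly luciferase from ISG56 promoter only with Renilla not read in this screen; 0% = Sendai virus plus DMSO and 100% = medium plus DMSO without virus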). The note with it: HEK293 RL24 IRF3 luciferase reporter, at 10 µM, stronger effect = higher value. A general note: A reporter such as luciferase makes a cellular process visible.
A short description of test [9]: inhibitors of poly I:C-induced TLR3 signaling, primary screen, cell-based, poly I:C stimulus, luciferase, 10K MLSCN set (AID 602277;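 active means inhibition of the reporter signal at or above 50%; inactive means inhibition below 50%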). To be noted: HEK293-TLR3 RL24 IRF3 luciferase reporter, at 10 µM, stronger effect = higher value.

Activity calls are given as the source filed them.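 How the source made its calls, unless noted: active means fluorescence slope higher than the sample average by over 3 SD (cut at about -0.22 in these data, passing the limit was not always enough); inactive means the rest.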

Sequence of Alpha-2C adrenergic receptor (Homo sapiens) (P18825 whole entry, looked up): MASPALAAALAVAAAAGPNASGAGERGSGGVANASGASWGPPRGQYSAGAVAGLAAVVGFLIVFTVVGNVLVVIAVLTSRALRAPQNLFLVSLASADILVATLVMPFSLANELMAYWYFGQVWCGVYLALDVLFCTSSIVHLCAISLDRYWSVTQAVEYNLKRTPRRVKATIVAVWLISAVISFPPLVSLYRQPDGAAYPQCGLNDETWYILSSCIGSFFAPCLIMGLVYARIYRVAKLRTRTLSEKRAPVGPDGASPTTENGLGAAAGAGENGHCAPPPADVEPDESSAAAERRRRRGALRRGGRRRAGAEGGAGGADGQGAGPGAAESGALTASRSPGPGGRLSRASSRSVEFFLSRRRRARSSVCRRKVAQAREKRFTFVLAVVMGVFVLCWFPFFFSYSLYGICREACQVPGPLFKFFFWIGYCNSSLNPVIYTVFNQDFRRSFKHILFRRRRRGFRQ

One may read the inhibition as the drop in the measured response relative to a control, in per cent. Turning to `Cc1cccc(C)c1NC(=O)COC(=O)c1nonc1N`, the cell count in test [1] is 429. In addition, the inhibition was -1.3% (inactive) in test [1], 32.7% (inactive) in test [3], 4.72% (inactive) in [8] and 2% (inactive) in test [9]. In test [2], the inhibition of aggregation is 3.6% (inactive). The nuclei count is 99.3% in test [2] and 87.2% in test [3]. Also, the fluorescence slope in test [4] was -0.34 (inactive). Besides, the NADPH fluorescence slope in test [5] is -6.4e-05 (inactive). Also, the slope in test [6] was 0.0052 (inactive). Also, in test [7], the call was inactive.
`Cc1nnc(SCc2cccc(Oc3ccccc3)c2)n1N`: in [1], the cell count was determined as 701. Further, the inhibition is -4.2% (inactive) in test [1], -59.1% (inactive) in [3], -4.43% (inactive) in test [8] and 98.8% (active) in test [9]. For the same molecule, the inhibition of aggregation in [2] was 2.8% (inactive). For the same molecule, the nuclei count in test [2] turned out to be 108%; in test [3], 105%. Also, the fluorescence slope in [4] is -0.384 (inactive). For the same molecule, the NADPH fluorescence slope in test [5] is -3e-05 (inactive). Moreover, the slope in test [6] is 0.00543 (inactive). Further, the outcome in [7] was inactive.
Take `CCOC(=O)N1CCC(NC(=O)Cn2cc3c(n2)CCC(C)C3)CC1` (stereo unspecified): in test [1], the cell count amounted to 420. Also, the inhibition in [1] was -11.9% (inactive); in test [3] it was -5.4% (inactive); in test [8], -10.4% (inactive); in [9], -9.33% (inactive). Moreover, in [2], the inhibition of aggregation is 0.7% (inactive). For the same molecule, the figures for the nuclei count in test [2] and in [3] were 108% and 101%, respectively. In addition, the fluorescence slope in test [4] was -0.479 (inactive). The NADPH fluorescence slope in test [5] was 1.7e-05 (inactive). Moreover, the slope in test [6] was 0.0047 (inactive). Further, the molecule was called inactive in test [7].
On to `CCc1nnc(NC(=O)CSc2nc(-c3ccc(OC)cc3)ns2)s1`, for which the cell count in test [1] turned out to be 203. Besides, the inhibition in test [1] was -10.4% (inactive); in [3], -32.2% (inactive); in test [8], -36.8% (inactive); in [9], -50.2% (inactive). Further, in test [2], the inhibition of aggregation is -17.4% (inactive). Also, the nuclei count in test [2] is 82%; in test [3], 98.7%. The fluorescence slope in test [4] is -0.408 (inactive). Further, in test [5], the NADPH fluorescence slope is 3.8e-06 (inactive). Besides, the slope in test [6] was 0.00688 (inactive). Further, the call in test [7] was inactive.
Turning to `CCOC(=O)c1ccccc1NC1CC(=O)N(c2ccccc2C)C1=O` (stereo unspecified), the cell count in test [1] worked out at 242. Also, the inhibition in test [1] was 6.7% (inactive); in [3], 8.6% (inactive); in test [8], -4.41% (inactive); in [9] it was -8.61% (inactive). Further, in test [2], the inhibition of aggregation is 12.6% (inactive). The nuclei count was determined as 97.9% in [2] and 94.8% in [3]. For the same molecule, the fluorescence slope in test [4] was -0.262 (inactive). In addition, the NADPH fluorescence slope in [5] was 9.8e-06 (inactive). For the same molecule, the slope in [6] was 0.00569 (inactive). Further, the molecule was classed as inactive in test [7].
As for `COc1ccccc1N(CC(=O)NC1CCCC1)C(=O)c1csnn1`, in [1], the cell count came to 723. The inhibition is -1.7% (inactive) in test [1], -49.4% (inactive) in test [3], -0.44% (inactive) in [8] and 1.68% (inactive) in test [9]. Moreover, the inhibition of aggregation in [2] was 10.7% (inactive). Besides, the nuclei count turned out to be 109% in test [2] and 126% in test [3]. Further, the fluorescence slope in test [4] is -0.365 (inactive). Moreover, in test [5], the NADPH fluorescence slope is -2.7e-05 (inactive). Further, the slope in test [6] is 0.00495 (inactive). Besides, the molecule was called inactive in test [7].
Take `COc1ccc(C(=O)NCCC(C)C)cc1S(=O)(=O)N1CCOCC1`: in [1], the cell count was 229. Further, the inhibition in test [1] was -32.8% (inactive); in test [3], 25.8% (inactive); in [8] it was 17.2% (inactive); in test [9], 19.8% (inactive). Also, the inhibition of aggregation in test [2] is 0.6% (inactive). Moreover, the nuclei count in test [2] stood at 66.7%; in test [3], 109%. Besides, in [4], the fluorescence slope was -0.355 (inactive). The NADPH fluorescence slope in test [5] is 6.5e-06 (inactive). The slope in test [6] was 0.00454 (inactive). Further, the molecule was classed as inactive in test [7].
Consider `COc1cc(C(=O)NCC(=O)OCC(=O)c2ccc[nH]2)cc(OC)c1OC`, for which the cell count in test [1] is 383. Moreover, the inhibition in test [1] was -23% (inactive); in test [3] it was -64.2% (inactive); in test [8] it was 13.9% (inactive); in [9], 16.7% (inactive). Moreover, the inhibition of aggregation in [2] was 10.7% (inactive). Also, the nuclei count is 101% in [2] and 107% in test [3]. Further, the fluorescence slope in test [4] is -0.458 (inactive). Further, the NADPH fluorescence slope in test [5] is -4.1e-05 (inactive). Further, the slope in test [6] is 0.00501 (inactive). Besides, the molecule was called inactive in test [7].
In the case of `CSc1ccc(-c2cc(=O)c3ccccc3o2)cc1`, the cell count in test [1] turned out to be 620. In addition, the inhibition in test [1] is -10.5% (inactive); in [3] it was -108% (inactive); in test [8], -21% (inactive); in test [9] it was -41.6% (inactive). In addition, the inhibition of aggregation in test [2] was -54.9% (inactive). For the same molecule, the figures for the nuclei count in test [2] and in test [3] were 8.7% and 139%, respectively. The fluorescence slope in test [4] was -0.00698 (active). Besides, in [5], the NADPH fluorescence slope is 1.2e-05 (inactive). The slope in [6] was 0.00442 (inactive). For the same molecule, the molecule was classed as inactive in test [7].
`Cc1occc1C(=O)Nc1ccc(S(=O)(=O)N2CCN(C)CC2)cc1`: the cell count in test [1] amounted to 318. For the same molecule, the inhibition was 1% (inactive) in [1], -42.1% (inactive) in [3], 15.9% (inactive) in [8] and 16.1% (inactive) in test [9]. The inhibition of aggregation in [2] is -23.8% (inactive). Besides, the results for the nuclei count in test [2] and in test [3] were 95.5% and 107%, respectively. For the same molecule, the fluorescence slope in test [4] was -0.44 (inactive). Moreover, the NADPH fluorescence slope in [5] is -1.3e-05 (inactive). For the same molecule, the slope in [6] was 0.00548 (inactive). Also, in [7], the outcome was inactive.
Consider `Cc1ccc(CN2C(=O)CCC2C(=O)NCCCN2CCCC(C)C2)cc1` (stereo unspecified), for which the cell count in test [1] worked out at 436. Moreover, the inhibition is 6.9% (inactive) in test [1], -43.5% (inactive) in test [3], -5.02% (inactive) in test [8] and 4.05% (inactive) in [9]. Besides, the inhibition of aggregation in test [2] is -3.9% (inactive). In addition, the nuclei count came to 106% in test [2] and 129% in test [3]. Also, the fluorescence slope in test [4] is -0.434 (inactive). The NADPH fluorescence slope in [5] was -2.5e-05 (inactive). Moreover, in [6], the slope is 0.0056 (inactive). In addition, the outcome in [7] was inactive.
Regarding `COc1ccc(NC(=O)Cn2nnc(-c3ccccc3F)n2)cc1Cl`, the cell count in test [1] is 602. In addition, the inhibition was -9.3% (inactive) in test [1], -59.1% (inactive) in test [3], 7.23% (inactive) in test [8] and 38.7% (inactive) in test [9]. Besides, in [2], the inhibition of aggregation was -0.1% (inactive). The nuclei count in [2] was 92.6%; in test [3], 107%. Moreover, in test [4], the fluorescence slope is -0.382 (inactive). In test [5], the NADPH fluorescence slope is 1.8e-05 (inactive). Besides, the slope in test [6] was 0.00543 (inactive). For the same molecule, the call in test [7] was inactive.
Consider `CCOC(=O)c1ccc(CNC(=O)C(Cc2c[nH]c3ccccc23)NC(C)=O)o1` (stereo unspecified), for which, in test [1], the cell count was 444. The inhibition in test [1] was -0.3% (inactive); in test [3], -52.8% (inactive); in test [8], 17% (inactive); in test [9] it was 29.3% (inactive). Further, in [2], the inhibition of aggregation is -11.1% (inactive). The nuclei count was 122% in [2] and 167% in [3]. Further, the fluorescence slope in test [4] is -0.369 (inactive). Besides, the NADPH fluorescence slope in test [5] was -4.9e-06 (inactive). The slope in test [6] is 0.00652 (inactive). Further, the molecule was called inactive in [7].
